Results: ChEMBL document CHEMBL3393041, “Denhaminols A-H, dihydro-β-agarofurans from the endemic Australian rainforest plant Denhamia celastroides” (J Nat Prod, 2015)
pIC50: −log10 of the molar value. Activity calls are given as the source filed them. The calls are words filed in the database; no cut-off is given here.

Key:
Format in all cases: functional, cell-based
LNCaP [1] = assay: Growth inhibition of human LNCAP cells after 72 hrs by Alamar Blue assay
Procedure, shortened: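 LNCaP cells in phenol-red-free RPMI-1640 with 5% FBS were seeded 4000/well for 24 h, then treated with compounds diluted from DMSO into medium (DMSO ≤0.4%). Metabolic activity was read by AlamarBlue endpoint after 72 h. IC50 was calculated at 72 h. DMSO served as negative control and doxorubicin as positive control. Triplicate points; three independent experiments.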

LNCaP [2] = assay: Reduction in sterol content in human LNCAP cells at 60 uM after 72 hrs by nile red staining based fluorescence microscopy
Procedure, shortened: (§1)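 LNCaP cells were seeded at 3000/well on poly-L-ornithine-coated plates in phenol-red-free RPMI-1640 with 5% FBS for 48 h, then treated for 72 h. Cells were fixed in 4% paraformaldehyde for 20 min on ice and stained 20 min at RT in PBS with 1.0 μg/mL DAPI and 0.25 μg/mL Nile Red. Mean fluorescence was measured for neutral lipids (Cy3) and phospholipids (Cy5) in ~300 cells at 10×. Analysis used one-way ANOVA with Dunnett's test. DMSO was the negative control and TOFA the positive control. Duplicate points; three independent experiments.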

LNCaP [3] = assay: Reduction in triglyceride content in human LNCAP cells at 60 uM after 72 hrs by nile red staining based fluorescence microscopy; procedure, shortened: as §1
LNCaP [4] = assay: Reduction in fatty acid content in human LNCAP cells at 60 uM after 72 hrs by nile red staining based fluorescence microscopy; procedure, shortened: as §1
LNCaP [5] = assay: Reduction in phosphatidylcholine content in human LNCAP cells at 60 uM after 72 hrs by nile red staining based fluorescence microscopy; procedure, shortened: as §1
LNCaP [6] = assay: Reduction in phosphatidylethanolamine content in human LNCAP cells at 60 uM after 72 hrs by nile red staining based fluorescence microscopy; procedure, shortened: as §1
LNCaP [7] = assay: Reduction in phosphatidylserine content in human LNCAP cells at 60 uM after 72 hrs by nile red staining based fluorescence microscopy; procedure, shortened: as §1
LNCaP [8] = assay: Reduction in sterol content in human LNCAP cells at 10 uM after 72 hrs by nile red staining based fluorescence microscopy; procedure, shortened: as §1
LNCaP [9] = assay: Reduction in triglyceride content in human LNCAP cells at 10 uM after 72 hrs by nile red staining based fluorescence microscopy; procedure, shortened: as §1
LNCaP [10] = assay: Reduction in fatty acid content in human LNCAP cells at 10 uM after 72 hrs by nile red staining based fluorescence microscopy; procedure, shortened: as §1
LNCaP [11] = assay: Reduction in phosphatidylcholine content in human LNCAP cells at 10 uM after 72 hrs by nile red staining based fluorescence microscopy; procedure, shortened: as §1
LNCaP [12] = assay: Reduction in phosphatidylethanolamine content in human LNCAP cells at 10 uM after 72 hrs by nile red staining based fluorescence microscopy; procedure, shortened: as §1
LNCaP [13] = assay: Reduction in phosphatidylserine content in human LNCAP cells at 10 uM after 72 hrs by nile red staining based fluorescence microscopy; procedure, shortened: as §1
LNCaP [14] = assay: Antiproliferative activity against human LNCAP cells assessed as enlargement, granulation and cell burst at 10 to 100 uM by live-cell imaging method; conditions: TDE = time-dependent effect
Procedure, shortened: (§2)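 LNCaP cells (ATCC) grown in phenol-red-free RPMI-1640 with 5% FBS at 37 °C, 5% CO2, kept in log phase. Cells seeded 4000/well for 24 h, then treated with compounds in DMSO diluted in medium (DMSO ≤0.4%). Plates imaged every 2 h for 96 h by IncuCyte live-cell imaging; growth read as confluence; morphology recorded from the images. DMSO as vehicle control.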

LNCaP [15] = assay: Antiproliferative activity against human LNCAP cells assessed as enlargement, granulation and cell burst measured every 2 hrs for 96 hrs by live-cell imaging method; procedure, shortened: as §2
LNCaP [16] = assay: Antiproliferative activity against human LNCAP cells assessed as change in cell morphology at 10 to 100 uM measured up to 96 hrs by live-cell imaging method; procedure, shortened: as §2
LNCaP [17] = assay: Reduction in phosphatidylcholine content in human LNCAP cells at 25 uM after 72 hrs by nile red staining based fluorescence microscopy; procedure, shortened: as §1
LNCaP [18] = assay: Reduction in phosphatidylethanolamine content in human LNCAP cells at 25 uM after 72 hrs by nile red staining based fluorescence microscopy; procedure, shortened: as §1
LNCaP [19] = assay: Reduction in phosphatidylserine content in human LNCAP cells at 25 uM after 72 hrs by nile red staining based fluorescence microscopy; procedure, shortened: as §1

Question: With `CC(=O)OC[C@@]12[C@@H](OC(C)=O)CC[C@](C)(O)[C@]13OC(C)(C)[C@H](C[C@@H]2OC(=O)/C=C/c1ccccc1)[C@H]3OC(C)=O` as the molecule, how does the pIC50 (LNCaP [1]) read?
Answer: The pIC50 was < 5.00.

Question: And the Activity (LNCaP [2])?
Answer: The Activity was “Active”.

Question: What about the Activity (LNCaP [3]) of the same molecule?
Answer: Its Activity is “Active”.

Question: What about the Activity (LNCaP [4]) of the same molecule?
Answer: The Activity was “Active”.

Question: And the Activity (LNCaP [5])?
Answer: The Activity was “Active”.

Question: And the Activity (LNCaP [6])?
Answer: The Activity was “Active”.

Question: What about the Activity (LNCaP [7]) of the same molecule?
Answer: The Activity was “Active”.

Question: `C/C=C(\C)C(=O)OCC1(C)O[C@]23[C@H](OC(C)=O)[C@H]1C[C@H](OC(=O)/C=C/c1ccccc1)[C@]2(COC(C)=O)[C@@H](OC(=O)COC(C)=O)CC[C@]3(C)O` (stereo partly specified) was tested. Which pIC50 (LNCaP [1]) did it give?
Answer: The pIC50 was < 5.00.

Question: Which results are given for `CCCCCCCCCCCCCCOc1ccc(C(=O)O)o1`?
Answer: Activity (LNCaP [8]): Active; Activity (LNCaP [9]): Active; Activity (LNCaP [10]): Active; Activity (LNCaP [11]): Active; Activity (LNCaP [12]): Active; Activity (LNCaP [13]): Active

Question: With `CC(=O)OC[C@@]12[C@@H](OC(C)=O)CC[C@](C)(O)[C@]13OC(C)(C)[C@H](C[C@@H]2OC(=O)/C=C/c1ccccc1)[C@H]3O` as the molecule, how does the pIC50 (LNCaP [1]) read?
Answer: The pIC50 was < 5.00.

Question: How did the pIC50 (LNCaP [1]) turn out when `CC(=O)OC[C@@]12[C@@H](OC(C)=O)CC[C@](C)(O)[C@]13OC(C)(C)[C@H]([C@H](O)[C@@H]2OC(=O)/C=C/c1ccccc1)[C@H]3OC(C)=O` was run?
Answer: The pIC50 was < 5.00.

Question: With `CC(=O)OC[C@@]12[C@@H](OC(C)=O)CC[C@](C)(O)[C@]13OC(C)(COC(=O)c1ccccc1)[C@H](C[C@@H]2OC(=O)/C=C/c1ccccc1)[C@H]3OC(C)=O` (stereo partly specified) as the molecule, how does the pIC50 (LNCaP [1]) read?
Answer: Its pIC50 is < 5.00.

Question: How did the pIC50 (LNCaP [1]) turn out when `C/C=C(\C)C(=O)OCC1(C)O[C@]23[C@H](OC(C)=O)[C@H]1[C@H](O)[C@H](OC(=O)/C=C/c1ccccc1)[C@]2(C)[C@@H](OC(=O)COC(C)=O)CC[C@]3(C)O` (stereo partly specified) was run?
Answer: Its pIC50 is < 5.00.

Question: What about the Activity (LNCaP [14]) of the same molecule?
Answer: The Activity was “tde”.

Question: What about the Activity (LNCaP [15]) of the same molecule?
Answer: Its Activity is “Dose-dependent effect”.

Question: What about the Activity (LNCaP [16]) of the same molecule?
Answer: Its Activity is “Active”.

Question: What about the Activity (LNCaP [17]) of the same molecule?
Answer: The Activity was “Active”.

Question: And the Activity (LNCaP [18])?
Answer: The Activity was “Active”.

Question: And the Activity (LNCaP [19])?
Answer: Its Activity is “Active”.

Question: How did the pIC50 (LNCaP [1]) turn out when `CC(=O)OCC(=O)O[C@H]1CC[C@](C)(O)[C@]23OC(C)(COC(=O)c4ccccc4)[C@H]([C@H](O)[C@H](OC(=O)/C=C/c4ccccc4)[C@]12C)[C@H]3OC(C)=O` (stereo partly specified) was run?
Answer: Its pIC50 is < 5.00.

Question: `CC(=O)OC[C@@]12[C@@H](OC(C)=O)CC[C@](C)(O)[C@]13OC(C)(COC(=O)c1ccccc1)[C@H](C[C@@H]2OC(=O)/C=C/c1ccccc1)[C@H]3O` (stereo partly specified) was tested. Which pIC50 (LNCaP [1]) did it give?
Answer: Its pIC50 is < 5.00.
